Measured values taken from paper PMC4167792 (Analytical biochemistry, 2013).
“And” between values parts separate entries of the source, which are not always exact repeats. Identical values can stand only once.

Tests used:
SIRT6 protein = SIRT6 protein (Gallus gallus, UniProt A0A8V1A309); assay: Frontal affinity chromatography on the SIRT6-OT column; type: binding, chicken; details: for Kd: SIRT6-OT column, ammonium acetate 10 mM pH 7.4:methanol 90:10, 0.2 mM NAD+, non-linear regression
SIRT6 = assay: Histone deacetylation assay by mass spectrometry on SIRT6-coated magnetic beads; type: biochemical, chicken; details: 10 μM of each compound, H3K9Ac peptide, 0.2 mM NAD+, 4 h at 37°C
Summary of the method: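 SIRT6 was coupled by its C-terminus to amine-terminated magnetic beads (1 μm). Beads were incubated in 50 μL of 50 mM Tris-HCl pH 8.0, 150 mM NaCl, 1 mM DTT with 5 μg of H3K9Ac peptide (residues 1–21). p-Aminohippuric acid was added as internal standard. The supernatant, taken after magnetic separation, was run on C18 LC-ESI-MS, positive-ion SIM at m/z 922.4 (acetylated) and 908.4 (deacetylated).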

[1] = tested on: quercetin binding site of SIRT6; assay: Frontal displacement chromatography of quercetin on the SIRT6-OT column; design: species or system chicken; details: 10 μM polyphenol in mobile phase in the presence of 5 μM quercetin
Summary of the method: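 Full-length chicken SIRT6, expressed in E. coli as a GST fusion, thrombin-cleaved and purified by size exclusion. Coupled inside an open tubular capillary (30 cm × 100 μm i.d.) with EDC/Sulfo-NHS in 100 mM MES pH 5.5, 18 h at 4°C. Frontal runs at room temperature, 0.05 mL min^-1, in 10 mM ammonium acetate pH 7.4:methanol (90:10) with 0.2 mM NAD⁺. ESI-MS detection; retention-volume shift recorded.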

O=c1cc(-c2ccc(O)cc2)oc2cc(O)cc(O)c12 [Apigenin]
Kd (SIRT6 protein): 1.9 µM and 1.92 µM
% inhibition of deacetylation relative to control (SIRT6): 39.0 ± 5.9%

O=c1c(O)c(-c2ccc(O)cc2)oc2cc(O)cc(O)c12 [Kaempferol]
Kd (SIRT6 protein): 3.88 ± 0.57 µM
% inhibition of deacetylation relative to control (SIRT6): 48.6 ± 6.0%

O=c1cc(-c2ccc(O)c(O)c2)oc2cc(O)cc(O)c12 [Luteolin]
Kd (SIRT6 protein): 1.78 ± 0.64 µM
% inhibition of deacetylation relative to control (SIRT6): 53.7 ± 17.7%
displacement of quercetin (change in retention) [1]: 38.1 min

O=C1C[C@@H](c2ccc(O)cc2)Oc2cc(O)cc(O)c21 [Naringenin]
Kd (SIRT6 protein): 6.6 µM and 6.62 µM
fold decrease in affinity for the SIRT6 protein (SIRT6 protein; naringenin vs apigenin (saturation of the C ring double bond)): 3 fold
% inhibition of deacetylation relative to control (SIRT6): 31.0 ± 5.3%

O=c1c(O)c(-c2ccc(O)c(O)c2)oc2cc(O)cc(O)c12 [Quercetin]
breakthrough volume (SIRT6 protein; 2 μM quercetin on SIRT6-OT column): 5.25 mL
midpoint of the breakthrough curve (SIRT6 protein; 2 μM quercetin on SIRT6-OT column, 0.05 mL/min): 105 min
Kd (SIRT6 protein): 4.09 ± 2.26 µM
% inhibition of deacetylation relative to control (SIRT6): 46.6 ± 2.3%

O=c1cc(-c2ccc(O)cc2)oc2c([C@@H]3O[C@H](CO)[C@@H](O)[C@H](O)[C@H]3O)c(O)cc(O)c12 [Vitexin]
Kd (SIRT6 protein): 15.3 µM
% inhibition of deacetylation relative to control (SIRT6): 24.9 ± 0.9%
displacement of quercetin (change in retention) [1]: 16.5 min

O=c1c(-c2ccc(O)cc2)coc2cc(O)cc(O)c12 [genistein, Genistein]
displacement of quercetin (change in retention) [1]: 2.5 min
